Measured values published in ChEMBL document CHEMBL5058577, “EUbOPEN Chemogenomics Library 2 (Multiplex)” (2022).

Test system: U2OS
Experiment: Multiplex assay against U2OS
Assay type: toxicity, cell-based
Conditions: human
Summary of the method: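 Cells stained live at seeding with Hoechst33342, BioTracker Green Microtubule Cytoskeleton Dye, MitoTracker Red and Annexin V Alexa Fluor 680 were imaged on a CQ1 microscope at 37°C and 5% CO2 after compound addition. Their classification by CellPathfinder machine-learning gating ran from Hoechst high-intensity objects versus normal cells, to healthy, pyknosed or fragmented nuclei among normal cells, to mitotic or apoptotic among pyknosed cells. Tubulin, mitochondrial-mass and membrane-permeability phenotypes are per cents of healthy-nucleus cells.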

[1] = 12 h, 1 µM, compound concentration 1 uM, replicate 1
[2] = 12 h, 1 µM, compound concentration 1 uM, replicate 2
[3] = 12 h, 10 µM, compound concentration 10 uM, replicate 1
[4] = 12 h, 10 µM, compound concentration 10 uM, replicate 2
[5] = 24 h, 1 µM, compound concentration 1 uM, replicate 1
[6] = 24 h, 1 µM, compound concentration 1 uM, replicate 2
[7] = 24 h, 10 µM, compound concentration 10 uM, replicate 1
[8] = 24 h, 10 µM, compound concentration 10 uM, replicate 2
[9] = 48 h, 1 µM, compound concentration 1 uM, replicate 1
[10] = 48 h, 1 µM, compound concentration 1 uM, replicate 2
[11] = 48 h, 10 µM, compound concentration 10 uM, replicate 1
[12] = 48 h, 10 µM, compound concentration 10 uM, replicate 2

SMILES: Oc1c(CN2CCN(c3ccccn3)CC2)cc(Cl)c2cccnc12
- Population Apoptotic (%) [1]: 95%
- Population Fragmented Nuclei (%) [1]: 24%
- Population Healthy Nuclei (%) [1]: 64%
- Population Hoechst High Intensity Objects (%) [1]: 1%
- Population Membrane Permeable-Phenotype (%) [1]: 3%
- Population Mitochondria Different-Phenotype (%) [1]: 1%
- Population Mitotic Cells (%) [1]: 4%
- Population Normal (%) [1]: 98%
- Population Pyknosed Nuclei (%) [1]: 10%
- Population Tubulin-Different-Phenotype (%) [1]: 2%
- Total Cell Count [1]: 237
- Population Apoptotic (%) [2]: 100%
- Population Fragmented Nuclei (%) [2]: 16%
- Population Healthy Nuclei (%) [2]: 78%
- Population Membrane Permeable-Phenotype (%) [2]: 13%
- Population Mitochondria Different-Phenotype (%) [2]: 4%
- Population Mitotic Cells (%) [2]: 0%
- Population Pyknosed Nuclei (%) [2]: 5%
- Population Tubulin-Different-Phenotype (%) [2]: 8%
- Total Cell Count [2]: 93
- Population Apoptotic (%) [3]: 84%
- Population Fragmented Nuclei (%) [3]: 31%
- Population Healthy Nuclei (%) [3]: 56%
- Population Hoechst High Intensity Objects (%) [3]: 2%
- Population Membrane Permeable-Phenotype (%) [3]: 12%
- Population Mitochondria Different-Phenotype (%) [3]: 28%
- Population Mitotic Cells (%) [3]: 15%
- Population Normal (%) [3]: 97%
- Population Pyknosed Nuclei (%) [3]: 11%
- Population Tubulin-Different-Phenotype (%) [3]: 8%
- Total Cell Count [3]: 229
- Population Apoptotic (%) [4]: 87%
- Population Fragmented Nuclei (%) [4]: 18%
- Population Healthy Nuclei (%) [4]: 68%
- Population Hoechst High Intensity Objects (%) [4]: 1%
- Population Membrane Permeable-Phenotype (%) [4]: 6%
- Population Mitochondria Different-Phenotype (%) [4]: 35%
- Population Mitotic Cells (%) [4]: 12%
- Population Normal (%) [4]: 98%
- Population Pyknosed Nuclei (%) [4]: 13%
- Population Tubulin-Different-Phenotype (%) [4]: 11%
- Total Cell Count [4]: 118
- Population Apoptotic (%) [5]: 88%
- Population Fragmented Nuclei (%) [5]: 29%
- Population Healthy Nuclei (%) [5]: 64%
- Population Hoechst High Intensity Objects (%) [5]: 1%
- Population Membrane Permeable-Phenotype (%) [5]: 3%
- Population Mitochondria Different-Phenotype (%) [5]: 2%
- Population Mitotic Cells (%) [5]: 11%
- Population Normal (%) [5]: 98%
- Population Pyknosed Nuclei (%) [5]: 6%
- Population Tubulin-Different-Phenotype (%) [5]: 2%
- Total Cell Count [5]: 270
- Population Apoptotic (%) [6]: 100%
- Population Fragmented Nuclei (%) [6]: 7%
- Population Healthy Nuclei (%) [6]: 87%
- Population Membrane Permeable-Phenotype (%) [6]: 9%
- Population Mitochondria Different-Phenotype (%) [6]: 3%
- Population Mitotic Cells (%) [6]: 0%
- Population Pyknosed Nuclei (%) [6]: 5%
- Population Tubulin-Different-Phenotype (%) [6]: 7%
- Total Cell Count [6]: 97
- Population Apoptotic (%) [7]: 90%
- Population Fragmented Nuclei (%) [7]: 27%
- Population Healthy Nuclei (%) [7]: 63%
- Population Hoechst High Intensity Objects (%) [7]: 4%
- Population Membrane Permeable-Phenotype (%) [7]: 10%
- Population Mitochondria Different-Phenotype (%) [7]: 14%
- Population Mitotic Cells (%) [7]: 9%
- Population Normal (%) [7]: 95%
- Population Pyknosed Nuclei (%) [7]: 9%
- Population Tubulin-Different-Phenotype (%) [7]: 7%
- Total Cell Count [7]: 238
- Population Apoptotic (%) [8]: 100%
- Population Fragmented Nuclei (%) [8]: 29%
- Population Healthy Nuclei (%) [8]: 58%
- Population Hoechst High Intensity Objects (%) [8]: 3%
- Population Membrane Permeable-Phenotype (%) [8]: 9%
- Population Mitochondria Different-Phenotype (%) [8]: 40%
- Population Mitotic Cells (%) [8]: 0%
- Population Normal (%) [8]: 96%
- Population Pyknosed Nuclei (%) [8]: 12%
- Population Tubulin-Different-Phenotype (%) [8]: 6%
- Total Cell Count [8]: 127
- Population Apoptotic (%) [9]: 94%
- Population Fragmented Nuclei (%) [9]: 25%
- Population Healthy Nuclei (%) [9]: 67%
- Population Hoechst High Intensity Objects (%) [9]: 3%
- Population Membrane Permeable-Phenotype (%) [9]: 6%
- Population Mitochondria Different-Phenotype (%) [9]: 3%
- Population Mitotic Cells (%) [9]: 5%
- Population Normal (%) [9]: 96%
- Population Pyknosed Nuclei (%) [9]: 7%
- Population Tubulin-Different-Phenotype (%) [9]: 3%
- Total Cell Count [9]: 276
- Population Apoptotic (%) [10]: 87%
- Population Fragmented Nuclei (%) [10]: 14%
- Population Healthy Nuclei (%) [10]: 77%
- Population Hoechst High Intensity Objects (%) [10]: 1%
- Population Membrane Permeable-Phenotype (%) [10]: 7%
- Population Mitochondria Different-Phenotype (%) [10]: 1%
- Population Mitotic Cells (%) [10]: 12%
- Population Normal (%) [10]: 98%
- Population Tubulin-Different-Phenotype (%) [10]: 5%
- Total Cell Count [10]: 111
- Population Apoptotic (%) [11]: 96%
- Population Fragmented Nuclei (%) [11]: 32%
- Population Healthy Nuclei (%) [11]: 57%
- Population Hoechst High Intensity Objects (%) [11]: 2%
- Population Membrane Permeable-Phenotype (%) [11]: 11%
- Population Mitochondria Different-Phenotype (%) [11]: 19%
- Population Mitotic Cells (%) [11]: 3%
- Population Normal (%) [11]: 97%
- Population Pyknosed Nuclei (%) [11]: 10%
- Population Tubulin-Different-Phenotype (%) [11]: 7%
- Total Cell Count [11]: 275
- Population Apoptotic (%) [12]: 100%
- Population Fragmented Nuclei (%) [12]: 38%
- Population Healthy Nuclei (%) [12]: 42%
- Population Hoechst High Intensity Objects (%) [12]: 4%
- Population Membrane Permeable-Phenotype (%) [12]: 12%
- Population Mitochondria Different-Phenotype (%) [12]: 41%
- Population Mitotic Cells (%) [12]: 0%
- Population Normal (%) [12]: 95%
- Population Pyknosed Nuclei (%) [12]: 19%
- Population Tubulin-Different-Phenotype (%) [12]: 8%
- Total Cell Count [12]: 144

SMILES: CNC[C@H](O)c1ccc(O)c(O)c1 [EPINEPHRINE]
- Population Apoptotic (%) [1]: 88%
- Population Fragmented Nuclei (%) [1]: 35%
- Population Healthy Nuclei (%) [1]: 56%
- Population Hoechst High Intensity Objects (%) [1]: 2%
- Population Membrane Permeable-Phenotype (%) [1]: 5%
- Population Mitochondria Different-Phenotype (%) [1]: 1%
- Population Mitotic Cells (%) [1]: 11%
- Population Normal (%) [1]: 97%
- Population Pyknosed Nuclei (%) [1]: 7%
- Population Tubulin-Different-Phenotype (%) [1]: 2%
- Total Cell Count [1]: 229
- Population Apoptotic (%) [2]: 80%
- Population Fragmented Nuclei (%) [2]: 17%
- Population Healthy Nuclei (%) [2]: 77%
- Population Hoechst High Intensity Objects (%) [2]: 0%
- Population Membrane Permeable-Phenotype (%) [2]: 7%
- Population Mitochondria Different-Phenotype (%) [2]: 2%
- Population Mitotic Cells (%) [2]: 20%
- Population Normal (%) [2]: 100%
- Population Pyknosed Nuclei (%) [2]: 5%
- Population Tubulin-Different-Phenotype (%) [2]: 4%
- Total Cell Count [2]: 92
- Population Apoptotic (%) [3]: 92%
- Population Fragmented Nuclei (%) [3]: 41%
- Population Healthy Nuclei (%) [3]: 45%
- Population Hoechst High Intensity Objects (%) [3]: 6%
- Population Membrane Permeable-Phenotype (%) [3]: 7%
- Population Mitochondria Different-Phenotype (%) [3]: 1%
- Population Mitotic Cells (%) [3]: 8%
- Population Normal (%) [3]: 93%
- Population Pyknosed Nuclei (%) [3]: 13%
- Population Tubulin-Different-Phenotype (%) [3]: 4%
- Total Cell Count [3]: 199
- Population Apoptotic (%) [4]: 86%
- Population Fragmented Nuclei (%) [4]: 33%
- Population Healthy Nuclei (%) [4]: 50%
- Population Hoechst High Intensity Objects (%) [4]: 9%
- Population Membrane Permeable-Phenotype (%) [4]: 6%
- Population Mitochondria Different-Phenotype (%) [4]: 2%
- Population Mitotic Cells (%) [4]: 13%
- Population Normal (%) [4]: 90%
- Population Pyknosed Nuclei (%) [4]: 15%
- Population Tubulin-Different-Phenotype (%) [4]: 6%
- Total Cell Count [4]: 105
- Population Apoptotic (%) [5]: 84%
- Population Fragmented Nuclei (%) [5]: 28%
- Population Healthy Nuclei (%) [5]: 64%
- Population Hoechst High Intensity Objects (%) [5]: 2%
- Population Membrane Permeable-Phenotype (%) [5]: 6%
- Population Mitochondria Different-Phenotype (%) [5]: 1%
- Population Mitotic Cells (%) [5]: 15%
- Population Normal (%) [5]: 97%
- Population Pyknosed Nuclei (%) [5]: 7%
- Population Tubulin-Different-Phenotype (%) [5]: 2%
- Total Cell Count [5]: 278
- Population Apoptotic (%) [6]: 75%
- Population Fragmented Nuclei (%) [6]: 19%
- Population Healthy Nuclei (%) [6]: 68%
- Population Membrane Permeable-Phenotype (%) [6]: 7%
- Population Mitochondria Different-Phenotype (%) [6]: 5%
- Population Mitotic Cells (%) [6]: 25%
- Population Pyknosed Nuclei (%) [6]: 11%
- Population Tubulin-Different-Phenotype (%) [6]: 1%
- Total Cell Count [6]: 105
- Population Apoptotic (%) [7]: 94%
- Population Fragmented Nuclei (%) [7]: 39%
- Population Healthy Nuclei (%) [7]: 50%
- Population Hoechst High Intensity Objects (%) [7]: 9%
- Population Membrane Permeable-Phenotype (%) [7]: 11%
- Population Mitochondria Different-Phenotype (%) [7]: 5%
- Population Mitotic Cells (%) [7]: 5%
- Population Normal (%) [7]: 90%
- Population Pyknosed Nuclei (%) [7]: 10%
- Population Tubulin-Different-Phenotype (%) [7]: 6%
- Total Cell Count [7]: 195
- Population Apoptotic (%) [8]: 100%
- Population Fragmented Nuclei (%) [8]: 31%
- Population Healthy Nuclei (%) [8]: 45%
- Population Hoechst High Intensity Objects (%) [8]: 11%
- Population Membrane Permeable-Phenotype (%) [8]: 2%
- Population Mitochondria Different-Phenotype (%) [8]: 0%
- Population Mitotic Cells (%) [8]: 0%
- Population Normal (%) [8]: 88%
- Population Pyknosed Nuclei (%) [8]: 22%
- Population Tubulin-Different-Phenotype (%) [8]: 2%
- Total Cell Count [8]: 96
- Population Apoptotic (%) [9]: 87%
- Population Fragmented Nuclei (%) [9]: 24%
- Population Healthy Nuclei (%) [9]: 66%
- Population Hoechst High Intensity Objects (%) [9]: 0%
- Population Membrane Permeable-Phenotype (%) [9]: 9%
- Population Mitochondria Different-Phenotype (%) [9]: 5%
- Population Mitotic Cells (%) [9]: 12%
- Population Normal (%) [9]: 99%
- Population Pyknosed Nuclei (%) [9]: 9%
- Population Tubulin-Different-Phenotype (%) [9]: 4%
- Total Cell Count [9]: 333
- Population Apoptotic (%) [10]: 92%
- Population Fragmented Nuclei (%) [10]: 18%
- Population Healthy Nuclei (%) [10]: 72%
- Population Membrane Permeable-Phenotype (%) [10]: 4%
- Population Mitochondria Different-Phenotype (%) [10]: 3%
- Population Mitotic Cells (%) [10]: 7%
- Population Tubulin-Different-Phenotype (%) [10]: 2%
- Total Cell Count [10]: 150
- Population Apoptotic (%) [11]: 92%
- Population Fragmented Nuclei (%) [11]: 41%
- Population Healthy Nuclei (%) [11]: 44%
- Population Hoechst High Intensity Objects (%) [11]: 10%
- Population Membrane Permeable-Phenotype (%) [11]: 15%
- Population Mitochondria Different-Phenotype (%) [11]: 8%
- Population Mitotic Cells (%) [11]: 7%
- Population Normal (%) [11]: 89%
- Population Pyknosed Nuclei (%) [11]: 14%
- Population Tubulin-Different-Phenotype (%) [11]: 10%
- Total Cell Count [11]: 215
- Population Apoptotic (%) [12]: 94%
- Population Fragmented Nuclei (%) [12]: 36%
- Population Healthy Nuclei (%) [12]: 40%
- Population Hoechst High Intensity Objects (%) [12]: 17%
- Population Membrane Permeable-Phenotype (%) [12]: 24%
- Population Mitochondria Different-Phenotype (%) [12]: 13%
- Population Mitotic Cells (%) [12]: 5%
- Population Normal (%) [12]: 82%
- Population Pyknosed Nuclei (%) [12]: 23%
- Population Tubulin-Different-Phenotype (%) [12]: 13%
- Total Cell Count [12]: 87
